# Published values collected from several papers.
# Each line is one published result; the experiments were not run side by side.
# Target: Casein kinase II subunit alpha' (CSNK2A2, Homo sapiens, UniProt P19784)
SMILES,test,conditions,remaining binding [%]
O=C(c1ccc(Nc2ncc(Cl)c(-c3cc4ccccc4s3)n2)cc1)N1CCC(N2CCCC2)CC1,"binding, competition with immobilised ligand",1 µM,0.1
Cn1cc(Cl)c2c(Oc3c(F)cc(Nc4cc(Cl)nc(N)n4)cc3F)ccnc21,"cell-free assay, competition with immobilised ligand",0.1 µM,89
C[C@@H](c1ccc(-n2cnc3c(N)ncnc32)cc1)N1CCc2nn(C)c(Cc3ccccc3)c2C1=O,"binding, competition with immobilised ligand",0.1 µM,86
O=C(Nc1c[nH]nc1C(=O)NC1CCNCC1)c1cc(F)cc(F)c1,"binding, competition with immobilised ligand",1 µM,100
Cc1cnn2ncc(-c3ccnc(N(C)C)n3)c2c1,binding,1 µM,69
O=C(NCCCN1CCOCC1)c1ccc(Nc2nccc(-c3cc4ccccc4s3)n2)cc1,"binding, competition with immobilised ligand",1 µM,19
N[C@@H]1CCN(c2nccc(-c3cnn4ncccc34)n2)C1,binding,1 µM,100
Cc1c(NC(=O)c2cc(C(N)=O)nc3cc(F)ccc23)c(C(F)(F)F)nn1Cc1ccc(C#N)cc1,"cell-free assay, competition with immobilised ligand",1 µM,100
C[C@H]1CCN(c2nccc(-c3cnn4ncccc34)n2)C1,binding,1 µM,56
CN(C)C(=O)Cn1cc(-c2nc(C3(c4ccc(-c5cnc(N)nc5)cc4)CC3)no2)cn1,"cell-free assay, competition with immobilised ligand",1 µM,100
COc1ccnn2ncc(-c3ccnc(N(C)C)n3)c12,binding,1 µM,61
c1cncc(-c2cccc(Nc3nccc(NC4CCCCC4)n3)c2)c1,"binding, competition with immobilised ligand",10 µM,65
CN(C)c1nccc(-c2cnn3ncccc23)n1,binding,1 µM,39
C[C@H](c1ccc(F)cc1)N(Cc1cccc(C(=O)O)c1)C(=O)c1cnc2ccccc2c1,"cell-free assay, competition with immobilised ligand",1 µM,86
O=C(NCCCN1CCOCC1)c1ccc(Nc2ncc(Cl)c(-c3ccc(Cl)s3)n2)cc1,"binding, competition with immobilised ligand",1 µM,0.2
Cc1cc(C)c(-n2ccn3nc(-c4cccnc4)cc23)cc1NC(=O)c1cc(C#N)cc(S(F)(F)(F)(F)F)c1,"cell-free assay, competition with immobilised ligand",0.1 µM,82.4
CN(c1nccc(-c2cnn3ncccc23)n1)C1CC1,binding,1 µM,100
COc1cnc(Nc2cccc(S(N)(=O)=O)c2)nc1N1CCN(c2ccccc2)C(=O)C1,"binding, competition with immobilised ligand",1 µM,86
CCOCCn1cc(C(=O)Nc2ccc(-n3nc(-c4cccnc4)cc3C(F)(F)F)cn2)ccc1=O,"cell-free assay, competition with immobilised ligand",1 µM,100
CCN1CCN(Cc2ccc(C(=O)Nc3ccc(C)c(Oc4ccc5c(c4)CC(=O)N5)c3)cc2C(F)(F)F)CC1,"binding, competition with immobilised ligand",1 µM,95
F[C@@H]1CCN(c2nccc(-c3cnn4ncccc34)n2)C1,binding,1 µM,100
CN([C@@H]1CCc2c(CC(=O)O)c3cc(S(C)(=O)=O)ccc3n2C1)S(=O)(=O)c1ccc(F)cc1,"cell-free assay, competition with immobilised ligand",1 µM,100
